In the library only some 2.3% were active in any assay of this set; here they are far more common.
MEKK2 mut-MEK5 = signal of MEK5 binding to mutant human MEKK2 PB1 domain | bead flow cytometry, Alexa488-MEK5 binding to MEKK2 mutant | 290,000 tested, 0.35% active | percent response, % at 10 µM; in the data active means percent response above about 24%, passing the limit was not always enough
MEKK2 WT-MEK5 = raises or lowers MEK5 binding to wildtype human MEKK2 PB1 domain. bead flow cytometry, Alexa488-MEK5 binding to MEKK2 WT; actives lie on both sides. Q9Y2U5. 290,000 tested, 1.1% active. binding response (% of control), % at 10 µM; in the data active means binding response below about 67% or above about 130%
ABCB1 inh = human ABCB1 inhibition, ABCG2 as counter-screen. P08183. CCRF-Adr cells, JC-1 efflux, flow cytometry. inhibition, % at 6.6 µM. 190,000 tested, 0.067% active; in the data active means inhibition above about 40%;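 further: higher value means more JC-1 retained so stronger ABCB1 efflux block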
MEKK3 PB1 HTS = raises or lowers MEK5 binding to the human MEKK3 PB1 domain. Q99759. bead-based flow cytometry, Alexa488-MEK5 binding to MEKK3; actives lie on both sides; 0 = blocked by unlabeled MEK5, 100 = vehicle. binding response (% of control), % at 10 µM. 290,000 tested, 1.4% active. AID 1529;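 active means binding response more than 3 SD above or below the average of its plate-row segment, actives on both sides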;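 further: Alexa488 bead fluorescence after subtracting the streptavidin-only scavenger bead signal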
ABCG2 inh = blocks JC-1 efflux by human ABCG2 transporter | inhibition, % at 6.6 µM | 190,000 tested, 0.1% active | Q9UNQ0 | IgMXP3 cells, flow cytometry;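 active means inhibition above 80%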
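Read-out basis: Efflux inhibition in percent versus controls | Test system: ABCG2 IgMXP3 and barcoded ABCB1 CCRF-Adr cell mix | Quantity: 3 million cells/mL in well | Schedule: 10 min at 25 °C | Control set: Nicardipine as high control, DMSO as low control | Reagent: JC-1 as fluorescent efflux pump substrate | Signal: Flow cytometry of retained JC-1 fluorescence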
Each line names hits and unclear results; the compound was inactive in the other large screens; [ ] = remark or other dose.

COc1cc(CN2CCN(S(=O)(=O)c3ccc(F)cc3)CC2)cc(OC)c1OC	none
COc1cccc(-c2nc(N3CCC(C)CC3)c3ccccc3n2)c1O	none
COc1cc(OC)c(C2N(c3ccc(Cl)cc3)C(=O)C3CCCN32)cc1OC (configuration not stated)	MEKK2 WT-MEK5 10
C=CCOc1ccccc1CN1CCC(Oc2cc(C(=O)NC3CC3)ccc2OC)CC1	none (no result: ABCB1 inh, ABCG2 inh)
Cc1ccc(CNC(=O)[C@@H](NC(=O)C2CCN(C(=O)[C@@H](N)CC(C)C)CC2)C(C)C)cc1	none (no result: ABCB1 inh, ABCG2 inh)
C#CCOCCOCCOCCNc1nc(N2CCOCC2)nc(N2CCN(C(=O)[C@H](Cc3cc4ccccc4[nH]3)n3cc([C@@H](N)C(C)CC)nn3)CC2)n1 (some centres not stated)	none
CCOc1ccc(N(CC(=O)Nc2ccc(C)c(C)c2)S(=O)(=O)c2c(C)noc2C)cc1	MEKK2 WT-MEK5 134
CCOC(=O)c1cc(S(=O)(=O)Nc2ccc(F)cc2F)cn1C	none (no result: ABCB1 inh, ABCG2 inh)
CCN(CCNC(=O)C1CCN(S(=O)(=O)c2c(C)noc2C)CC1)c1ccccc1	none
CCCCNC(=O)CSc1nc2ccccc2c(=O)n1CCNC(C)=O	none
COc1ccccc1NC(=O)c1c(Nc2ccccc2C)sc(C(=O)Nc2cccc(Cl)c2)c1N	MEKK2 WT-MEK5 -3.0
Cc1cccc(C)c1OCC(=O)Nc1ccc2c(c1)C(=O)NC2=O	none (no result: ABCB1 inh, ABCG2 inh)
CCc1cc(=O)oc2c3c(cc(OCC(=O)N[C@H](C(=O)O)[C@H](C)CC)c12)OC(C)(C)CC3	none (no result: ABCB1 inh, ABCG2 inh)
CS(=O)(=O)N1N=C(c2ccc(Cl)cc2)CC1c1cccs1 (configuration not stated)	none
O=C1C2CCCN2c2ccc(S(=O)(=O)N3CCOCC3)cc2N1Cc1cccc(C(F)(F)F)c1 (configuration not stated)	MEKK2 WT-MEK5 -8.0
CCOc1ccc(C2C(C(=O)OC)=CN(C(C)c3ccccc3)C=C2C(=O)OC)cc1 (configuration not stated)	none (no result: ABCB1 inh, ABCG2 inh)
CN1CCN(C(c2ccc(Cl)cc2)c2cc(Cl)c3cccnc3c2O)CC1 (configuration not stated)	MEKK2 mut-MEK5 28, MEKK2 WT-MEK5 137 (no result: ABCB1 inh, ABCG2 inh)
CCC(C(=O)Nc1ccccc1)c1ccccc1 (configuration not stated)	ABCG2 inh 173 (no result: ABCB1 inh)
COc1cc(/C=C/c2cc[n+](C)cc2)ccc1OCC(=O)Nc1ccc(Cl)c(Cl)c1	MEKK2 mut-MEK5 75, MEKK2 WT-MEK5 237 (no result: ABCB1 inh, ABCG2 inh)
CCCCN(C)CCNC(=O)c1cc(-c2cccnc2)nc2ccc(S(=O)(=O)N3CCC(C)CC3)cc12	MEKK2 WT-MEK5 136 (no result: ABCB1 inh, ABCG2 inh)
Cc1cc(NCCCn2ccnc2)n2nc(-c3ccc(Cl)cc3)cc2n1	none
CCOC(=O)[C@@H]1[C@H]2COc3cc(OC)ccc3[C@@H]2N2C(=O)N(c3ccc(F)cc3)C(=O)[C@]12C	none (no result: ABCB1 inh, ABCG2 inh)
O=C1Nc2ccc(Br)cc2C12NNc1ccccc1O2 (configuration not stated)	MEKK2 WT-MEK5 -4.0
CCc1ccc(CN(Cc2cccnc2)C(=O)/C=C/c2ccc(OC)cc2)cc1	MEKK2 mut-MEK5 32, MEKK2 WT-MEK5 138 (no result: ABCB1 inh, ABCG2 inh)
O=C(c1ccccc1Br)N1CCc2c([nH]c3ccccc23)C1	none (no result: ABCB1 inh, ABCG2 inh)
CCCOC(=O)c1cccc(NC(=O)COc2ccc([N+](=O)[O-])cc2)c1	ABCB1 inh 63
Cc1ccc(CN2CC34C=CC(O3)C(C(=O)NCc3ccc5c(c3)OCO5)C4C2=O)cc1 (configuration not stated)	MEKK3 PB1 HTS 128
CC1CCCC(C)N1C(=O)c1ccc2c(c1)S(=O)(=O)c1ccccc1C2=O (configuration not stated)	MEKK2 WT-MEK5 -12[inhibitor], MEKK3 PB1 HTS 0.0[inhibitor] (no result: ABCB1 inh, ABCG2 inh)
CCOC(=O)C1CCN(c2ccc(Cl)nn2)CC1	MEKK2 WT-MEK5 -3.0
COC(=O)C1=C(C)NC(C)=C(C(=O)OC)C1c1ccc(-c2cc(Cl)ccc2Cl)o1	none
Cc1nn(C(C)C(=O)NCCCN2CCCCCC2)c(=O)c2cc3sccc3n12 (configuration not stated)	MEKK2 WT-MEK5 144 (no result: ABCB1 inh, ABCG2 inh)
O=C1/C(=C/C=C/c2ccco2)SC(=S)N1c1ccc(O)cc1	MEKK2 WT-MEK5 62[inhibitor] (no result: ABCB1 inh, ABCG2 inh)
Cn1cc([N+](=O)[O-])c(C(=O)N2CCN(Cc3ccc4c(c3)OCO4)CC2)n1	none (no result: ABCB1 inh, ABCG2 inh)
O=C(Nc1ccc2c(c1)oc1ccc(S(=O)(=O)N3CCCC3)cc12)C1CC1	ABCG2 inh 110
CCN(CC)c1ccc(/C=C/c2cc(-c3ccccc3)c3ccccc3n2)cc1	MEKK3 PB1 HTS 74[inhibitor] (no result: ABCB1 inh, ABCG2 inh)

High-throughput results: PubChem, NMMLSC
